Experiments:
[1] = folding enthalpy; higher = less favourable; fluorescence melt of hairpins on a sequencing array, two-state fit; conditions: sodium 0.088 M
How it was run: (§1)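 To match UV melts, fitted temperatures were raised by 9.35 °C. These fits were bootstrapped two-state models that gave melting temperature and folding enthalpy, combined by inverse variance over four replicates. The input was normalised Cy3 fluorescence of library hairpins with annealed Cy3 and quencher oligos on a sequenced MiSeq flow cell, imaged in 50 mM Na-HEPES pH 8.0, 25 mM NaCl in 2.5 °C steps up to 60 °C.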

[2] = melting temperature; fluorescence melt of hairpins on a sequencing array, two-state fit, raised by 9.35 °C to match UV melts; conditions: sodium 0.088 M
How it was run: as §1

Sequence	folding enthalpy [1]	Tm [2]
GAACTAGAAATAGTTC ((((((....))))))	-29.3 kcal/mol	42 °C
GCGGCAGTCCGC ((((....))))	-23.7 kcal/mol	59.7 °C
GACAGGGAAACCTGTC ((((((....))))))	-37.8 kcal/mol	58.9 °C
GTGCACGAAAGTGGGCAC ((((((....)))..)))	-22.6 kcal/mol	52.6 °C
GTGGACGAAAGTCTCAC ((((((....))).)))	-20.1 kcal/mol	46.6 °C
GCCAGCCCGAAAGGGGGC (((..(((....))))))	-14.7 kcal/mol	55.3 °C
GATCGGATGTCCGATC ((((((....))))))	-38.2 kcal/mol	56.8 °C
GTTGCTGGAAACAGTGAC ((..(((....)))..))	-28.4 kcal/mol	39.2 °C
GTGGAGCGAAAGCTCAC (((.(((....))))))	-12.1 kcal/mol	52.1 °C
GTAGCCCGAAAGGGATAC (((.(((....))).)))	-33.7 kcal/mol	64.3 °C
GTCGACGGAAACGTTGAC (((.(((....))).)))	-45.5 kcal/mol	56.3 °C
GCGAGTTGTCGC ((((....))))	-15.5 kcal/mol	50.9 °C
GGCCAGGGAAACCTAGCC (((.(((....))).)))	-28.4 kcal/mol	43.2 °C
GGAATCGAAAGATGCTCC ((((((....)))..)))	-10.7 kcal/mol	28.9 °C
GCTTGCGAAAGCATCAGC ((((((....)))..)))	-11.8 kcal/mol	37.1 °C
GGCACGGGAAACCGTGTC (.(((((....))))).)	-34.6 kcal/mol	59.2 °C
GCCATCGAAAGATGTGGC ((((((....)))..)))	-23.4 kcal/mol	46.6 °C
GATCTTTGGAAAGATC ((((((....))))))	-31.5 kcal/mol	42.7 °C
GCAACCGAAAGGTTCTGC ((((((....)))..)))	-14.9 kcal/mol	41.8 °C
GATCTCCCGAGAGATC ((((((....))))))	-38.6 kcal/mol	52.7 °C
GTGCCCGGAAACGGACAC (((.(((....))).)))	-50.2 kcal/mol	53.8 °C
GAGCCCGAAAGGGCCCTC ((((((....)))..)))	-9.76 kcal/mol	47.6 °C
GTTTCGGGAAACCGAAAC (((((((....)))))))	-40.2 kcal/mol	62.5 °C

Sequence	folding enthalpy [1]	Tm [2]
GGTTACGAAAGTAGGACC ((((((....)))..)))	-11.5 kcal/mol	32 °C
CGCGGAAGCGTCCGCG ((((((....))))))	-13.4 kcal/mol	53.2 °C
GACCAAACGAAAGTTGTC (((..(((....))))))	-13.8 kcal/mol	31 °C
GTGTGCGGAAACACACAC (((((.(....).)))))	-36.2 kcal/mol	51.8 °C
GAGATGGGAAACCACCTC (((.(((....))).)))	-31.1 kcal/mol	36.1 °C
GGTTCCGAAAGGACCACC ((((((....)))..)))	-14 kcal/mol	44.3 °C
GGTACATCGAAAGATACC (((..(((....))))))	-11.5 kcal/mol	29.7 °C
GAAGGCGGAAACGCCTCC (.(((((....))))).)	-8.57 kcal/mol	42.3 °C
GAAAGCACGAAAGTGTTC (((..(((....))))))	-9.28 kcal/mol	24 °C
GATCCCCAGCGGGATC ((((((....))))))	-30.7 kcal/mol	59.8 °C
GCAACAGGAAACTGTTGC (((((((....)))))))	-40.3 kcal/mol	68.5 °C
GATCTTTGTCAAGATC ((((((....))))))	-33 kcal/mol	39.9 °C
GGTACTCGAAAGAGCACC (((.(((....))).)))	-34.8 kcal/mol	50.5 °C
GATCTCCACAGAGATC ((((((....))))))	-32.4 kcal/mol	55.7 °C
GGTTAGTCGAAAGACACC (((..(((....))))))	-17.2 kcal/mol	35.5 °C
GATCACGCGGTGATC ((((((...))))))	-40.2 kcal/mol	59.2 °C
CGATTGAAAAATCG (((((....)))))	-27.8 kcal/mol	46 °C
GCATGGCGAAAGCAAGGC ((.(.((....)).).))	-17.2 kcal/mol	49.5 °C
GGCCACGAAAGTGAGGCC ((((((....)))..)))	-26.9 kcal/mol	58.3 °C
GTGCACGGAAACGTGTGC (..((((....))))..)	-27.7 kcal/mol	50.2 °C
GTGAACGAAAGTTCCCAC ((((((....)))..)))	-10.9 kcal/mol	29.7 °C
GTCGGGGGAAACCCCGGC (.(((((....))))).)	-22 kcal/mol	62.5 °C
GGAGTTGGAAACGACTCC (((((.(....).)))))	-23.2 kcal/mol	54.9 °C

Sequence	folding enthalpy [1]	Tm [2]
GCCCGTGCGAAAGCAGGC (((..(((....))))))	-12.4 kcal/mol	52 °C
GTACCCGAAAGGGATTAC ((((((....)))..)))	-9.27 kcal/mol	25.7 °C
GCGAATCGTCGC ((((....))))	-18 kcal/mol	47.7 °C
GGCCTCGAAAGAGCGGCC ((((((....)))..)))	-29.1 kcal/mol	51.8 °C
GGGTTGGGAAACTGACCC ((((..(....)..))))	-26.5 kcal/mol	45.1 °C
GTGTAGCGAAAGCTCCAC (((.(((....))).)))	-31.7 kcal/mol	48 °C
GGCCACGAAAGTGCTGCC ((((((....)))..)))	-20.4 kcal/mol	48.8 °C
GTGCCGCGAAAGCGCAC (((.(((....))))))	-21.1 kcal/mol	69 °C
GCTAGCGAAAGCTGTAGC ((((((....)))..)))	-21.3 kcal/mol	43.1 °C
GATCACGTGTGTGATC ((((((....))))))	-37.3 kcal/mol	58.9 °C
GCTATCGAAAGATAGAGC ((((((....)))..)))	-23.4 kcal/mol	42.7 °C
GACGGCGAAAGCCAGTC ((((((....))).)))	-22.7 kcal/mol	60.2 °C
GCACACCCGAAAGGGTGC (((..(((....))))))	-5.94 kcal/mol	38.6 °C
GATCACGATGGTGATC ((((((....))))))	-36.1 kcal/mol	58.8 °C
GATCCGGGTCCGGATC ((((((....))))))	-39.1 kcal/mol	62.5 °C
GGCGACGAAAGTCCCGCC ((((((....)))..)))	-19.5 kcal/mol	54.8 °C
GAAGGTGAAAACCTTC ((((((....))))))	-28.7 kcal/mol	57.2 °C
GATCTACTAATAGATC ((((((....))))))	-27.3 kcal/mol	38.9 °C
GAGACCGAAAGGTACTC ((((((....))).)))	-17.5 kcal/mol	43.3 °C
GGTGCTCGAAAGAGAACC (((.(((....))).)))	-48.3 kcal/mol	54.1 °C
GTCCACGGAAACGCGGAC ((((.((....)).))))	-45.8 kcal/mol	53.8 °C
GTCTAGGAAACTAGAC ((((((....))))))	-39.2 kcal/mol	50.8 °C
GATCCCGTCTGGGATC ((((((....))))))	-39.2 kcal/mol	65.5 °C

Sequence	folding enthalpy [1]	Tm [2]
GTGAGGGGAAACTCTCAC (((((.(....).)))))	-32 kcal/mol	49.4 °C
GATCTAGCGTTAGATC ((((((....))))))	-31.1 kcal/mol	39.7 °C
GGAACCGAAAGGTGCTCC ((((((....)))..)))	-12.5 kcal/mol	38.8 °C
GCCCAGCGAAAGCTCAGC ((..(((....)))..))	-8.74 kcal/mol	32.6 °C
GTAATGCGAAAGCAATAC (((.(((....))).)))	-20 kcal/mol	44.6 °C
GGTACCGAAAGGTTACC ((((((....))).)))	-26.4 kcal/mol	50 °C
GCTTTCGGAAACGAAGGC ((.((((....)))).))	-35.3 kcal/mol	50.9 °C
GCTACGTCGAAAGACAGC (((..(((....))))))	-16.2 kcal/mol	36.4 °C
GATCAGACCCCTGATC ((((((....))))))	-34.7 kcal/mol	47.7 °C
GTGGAGGGAAACCTTCAC (((.(((....))).)))	-31.9 kcal/mol	47.3 °C
GATCGGAGAACCGATC ((((((....))))))	-33.8 kcal/mol	52.6 °C
GCTCACCGAAAGGTTAGC (((.(((....))).)))	-31 kcal/mol	49.9 °C
GTGATGGGAAACCGTTAC ((.(.((....)).).))	-18.6 kcal/mol	31 °C
GAGTAAACGAAAGTTCTC (((..(((....))))))	-13.9 kcal/mol	30.1 °C
GCCCCGCGAAAGCCGCGC ((.(.((....)).).))	-13.7 kcal/mol	31.5 °C
GATCAATGTCTTGATC ((((((....))))))	-27.9 kcal/mol	43.5 °C
GTGTCCGAAAGGAGTCAC ((((((....)))..)))	-19.1 kcal/mol	35 °C
GTTCACGAAAGTGTCAAC ((((((....)))..)))	-10.7 kcal/mol	28.6 °C
GTAGACCGAAAGGTTTAC (((.(((....))).)))	-27.9 kcal/mol	48.5 °C
GTATACCGAAAGGTTTAC (((.(((....))).)))	-27.5 kcal/mol	43.3 °C
GATCACCCGAAAGGGATC (((..(((....))))))	-14 kcal/mol	35.5 °C
GGGCTCGAAAGAGTGCCC ((((((....)))..)))	-34.1 kcal/mol	51.3 °C
CGCCCGGAAACGGGGGCG ((((((....)))..)))	-12.5 kcal/mol	68.6 °C
